By EC50 is commonly meant the concentration giving half of the maximal effect.

Active and inactive are the calls of the source. The calls are words filed in the database; no cut-off is given here.

The subject of series [1] is PC-12. The series is described as follows: Cytotoxicity against rat PC12 cells assessed as decrease in cell viability at 20 uM after 24 hrs by MTT assay. Type of series: cell-based. Conditions: pc-12, 24 h. The procedure, abridged:
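PC12 cells grown in DMEM with 10% FBS at 37 °C and 5% CO2, seeded at 10 000 cells/well and cultured 24 h. Compound added at 20 μM without glutamate (DMSO stock at 1000× final). Then MTT (5 mg/mL stock) added for 4 h at 37 °C, formazan dissolved in DMSO, and A570 read. Viability given as % of untreated control.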

The subject of series [2] is PC-12. Nature of the series: Neuroprotective activity against 12.5 mM glutamate-induced toxicity in rat PC12 cells assessed as cell viability at 10 uM after 24 hrs by MTT assay. Type of series: functional, cell-based. In short, it runs like this: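 Concentration-response run in PC12 cells co-exposed 24 h to 12.5 mM glutamate and compound at 0.1, 1, 5, 10, 15 or 20 μM. Viability by MTT (4 h at 37 °C, formazan in DMSO, A570), relative to untreated control; mean ± SD, n = 6.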

For series [3], the system named is PC-12. Nature of the series: cells. As to conditions: Rattus norvegicus, PC-12, 24 h.
Series [4] deals with PC-12. Nature of the series: Neuroprotective activity against 12.5 mM glutamate-induced apoptosis in rat PC12 cells assessed as decrease in cytochrome c level at 0.1 to 10 uM after 24 hrs by chemiluminescence based Western blot analysis. Type of series: functional, cell-based. In short, it runs like this: (§1)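 PC12 cells exposed 24 h to compound at 0.1, 1 or 10 μM, with or without 12.5 mM glutamate. Protein extracted in lysis buffer and quantified by BCA. Equal amounts run on 12% SDS-PAGE, blotted to nitrocellulose, blocked in 5% nonfat milk, then primary antibodies overnight at 4 °C and HRP secondaries. Cytochrome c measured in the cytosolic fraction. Mean ± SD, n = 3.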
(In general: A western blot detects proteins with antibodies after separation by electrophoresis.)

Series [5] relates to PC-12. The series is described as follows: Induction of apoptosis in rat PC12 cells assessed as late apoptotic cells at 10 uM after 24 hrs by Annexin V-FITC/propidium iodide staining based flow cytometry (reference value: 45.53%). The format is cell-based. As to conditions: pc-12, 24 h. (In general: In flow cytometry, cells or beads pass a laser one at a time.)
The test system of series [6] is PC-12. Nature of the series: Neuroprotective activity against 12.5 mM glutamate-induced apoptosis in rat PC12 cells assessed as late apoptotic cells at 10 uM after 24 hrs by Annexin V-FITC/propidium iodide staining based flow cytometry (reference value: 45.53%). Type of series: functional.
In series [7] the test system is PC-12. The series is described as follows: Neuroprotective activity against 12.5 mM glutamate-induced apoptosis in rat PC12 cells assessed as increase in Bcl-2 level at 0.1 to 10 uM after 24 hrs by chemiluminescence based Western blot analysis. The format is functional, cell-based. The procedure, abridged: as §1
The subject of series [8] is PC-12. The series is described as follows: Neuroprotective activity against 12.5 mM glutamate-induced apoptosis in rat PC12 cells assessed as decrease in caspase 3 level after 24 hrs by chemiluminescence based Western blot analysis. Type of series: functional, cell-based. In short, it runs like this:
as §1

In series [9] the test system is PC-12. Nature of the series: Neuroprotective activity against 12.5 mM glutamate-induced apoptosis in rat PC12 cells assessed as late apoptotic cells at 0.1 uM after 24 hrs by Annexin V-FITC/propidium iodide staining based flow cytometry (reference value: 45.53%). The format is functional.
For series [10], the system named is PC-12. Nature of the series: Neuroprotective activity against 12.5 mM glutamate-induced apoptosis in rat PC12 cells assessed as early apoptotic cells at 1 uM after 24 hrs by Annexin V-FITC/propidium iodide staining based flow cytometry (reference value: 1.04%). Type of series: functional.
In series [11] the test system is PC-12. Nature of the series: Induction of apoptosis in rat PC12 cells assessed as early apoptotic cells at 10 uM after 24 hrs by Annexin V-FITC/propidium iodide staining based flow cytometry (reference value: 1.04%). Conditions: pc-12, 24 h. The format is cell-based.
Series [12] has as its system PC-12. The series is described as follows: Neuroprotective activity against 12.5 mM glutamate-induced apoptosis in rat PC12 cells assessed as early apoptotic cells at 0.1 uM after 24 hrs by Annexin V-FITC/propidium iodide staining based flow cytometry (reference value: 1.04%). Type of series: functional.
The test system of series [13] is PC-12. The series is described as follows: Neuroprotective activity against 12.5 mM glutamate-induced apoptosis in rat PC12 cells assessed as early apoptotic cells at 10 uM after 24 hrs by Annexin V-FITC/propidium iodide staining based flow cytometry (reference value: 1.04%). The format is functional.
Series [14] deals with PC-12. Nature of the series: Neuroprotective activity against 12.5 mM glutamate-induced toxicity in rat PC12 cells assessed as cell viability at 0.1 uM after 24 hrs by MTT assay. A general note: Tetrazolium assays rely on reduction of a dye to a coloured formazan, in cell work by metabolically active cells.
The test system of series [15] is PC-12. The series is described as follows: Neuroprotective activity against 12.5 mM glutamate-induced apoptosis in rat PC12 cells assessed as late apoptotic cells at 1 uM after 24 hrs by Annexin V-FITC/propidium iodide staining based flow cytometry (reference value: 45.53%). Type of series: functional.
Series [16] relates to PC-12. Nature of the series: Neuroprotective activity against 12.5 mM glutamate-induced apoptosis in rat PC12 cells assessed as decrease in Bax level at 0.1 to 10 uM after 24 hrs by chemiluminescence based Western blot analysis. Type of series: functional, cell-based. The procedure, abridged: as §1
Series [17] deals with PC-12. The series is described as follows: Neuroprotective activity against 12.5 mM glutamate-induced apoptosis in rat PC12 cells assessed as decrease in caspase 9 level after 24 hrs by chemiluminescence based Western blot analysis. Type of series: functional, cell-based. The procedure, abridged: as §1

Regarding `CCCCCCCCC/C=C/CC/C=C/[C@@H](O)[C@H](CO[C@@H]1O[C@H](CO)[C@@H](O)[C@H](O)[C@H]1O)NC(=O)[C@H](O)CCCCCCCCCCCCCCCCCC`, in the series with PC-12 [1], the Activity result is “Non-Toxic”. The result with PC-12 [2] was Active. The compound further showed an EC50 in the series on PC-12 [3] of 12.4 µM.
Taken in the same sequence, the figures for `CCCCCCCCC/C=C/CC/C=C/[C@@H](O)[C@H](CO[C@@H]1O[C@H](CO)[C@@H](O)[C@H](O)[C@H]1O)NC(=O)[C@H](O)CCCCCCCCCCCCCC` were “Non-Toxic”, “Active” and 29.7 µM.
In the series with PC-12 [3], `CC1=NN(c2ccccc2)C(=O)C1` [EDARAVONE] had an EC50 of 9.2 µM.
Turning to `CCCCCCCCC/C=C\CCC[C@@H](O)[C@@H](O)[C@H](CO[C@@H]1O[C@H](CO)[C@@H](O)[C@H](O)[C@H]1O)NC(=O)[C@H](O)CCCCCCCCCCCCCCCCCCCC`, the Activity result in the series on PC-12 [1] is on record as “Non-Toxic”. In the series on PC-12 [2], the result was Active. Moreover, in the series with PC-12 [3], the EC50 came out at 6.6 µM.
Taken in the same sequence, the figures for `CCCCCCCCC/C=C/CC/C=C/[C@@H](O)[C@H](CO[C@@H]1O[C@H](CO)[C@@H](O)[C@H](O)[C@H]1O)NC(=O)[C@H](O)CCCCCCCCCCCCCCCCCCCC` were “Non-Toxic”, “Active” and 6.9 µM.
Taken in the same sequence, the figures for `CCCCCCCCC/C=C/CC/C=C/[C@@H](O)[C@H](CO[C@@H]1O[C@H](CO)[C@@H](O)[C@H](O)[C@H]1O)NC(=O)[C@H](O)CCCCCCCCCCCCCCCCCCCCCC` were “Non-Toxic”, “Active” and 2.7 µM.
Take `CCCCCCCCC/C=C\CC/C=C/[C@@H](O)[C@H](CO[C@@H]1O[C@H](CO)[C@@H](O)[C@H](O)[C@H]1O)NC(=O)[C@H](O)CCCCCCCCCCCCCCCCCCC`: the Activity entry in the series on PC-12 [1] is “Non-Toxic”. In the series with PC-12 [2], the outcome was Active. The same compound had an EC50 in the series with PC-12 [3] of 8.9 µM.
For `CCCCCCCCC/C=C\CC/C=C/[C@@H](O)[C@H](CO[C@@H]1O[C@H](CO)[C@@H](O)[C@H](O)[C@H]1O)NC(=O)[C@H](O)CCCCCCCCCCCCCCCCCCCCCC`, the outcome with PC-12 [4], in the series on PC-12 [7], with PC-12 [2], in the series on PC-12 [14] and in the series with PC-12 [16] was Active. Further, the Activity with PC-12 [5] was 1.49%; in the series with PC-12 [6], 2.11%; with PC-12 [1] it was “Non-Toxic”; in the series with PC-12 [8] it was “Dose-dependent effect”; in the series on PC-12 [9], 30.63%; in the series on PC-12 [10], 1.2%. Moreover, the Activity is 0.62% in the series with PC-12 [11]; 1.79% in the series on PC-12 [12]; 1.02% in the series with PC-12 [13]; 22.38% in the series with PC-12 [15]; “Dose-dependent effect” in the series on PC-12 [17]. In the series on PC-12 [3], this compound returned an EC50 of 2.5 µM.
Regarding `CCCCCCCCC/C=C/CC/C=C/[C@@H](O)[C@H](CO[C@@H]1O[C@H](CO)[C@@H](O)[C@H](O)[C@H]1O)NC(=O)[C@H](O)CCCCCCCCCCCCCCCC`, in the series on PC-12 [1], the Activity entry is reported as “Non-Toxic”. The outcome in the series on PC-12 [2] was Active. Moreover, it took 22.2 µM to reach a half-maximal effect in the series with PC-12 [3] (EC50).
Taken in the same sequence, the figures for `CCCCCCCCC/C=C\CC/C=C/[C@@H](O)[C@H](CO[C@@H]1O[C@H](CO)[C@@H](O)[C@H](O)[C@H]1O)NC(=O)[C@H](O)CCCCCCCCCCCCCCCC` were “Non-Toxic”, “Active” and 20.1 µM.
Taken in the same sequence, the figures for `CCCCCCCCC/C=C/CC/C=C/[C@@H](O)[C@H](CO[C@@H]1O[C@H](CO)[C@@H](O)[C@H](O)[C@H]1O)NC(=O)[C@H](O)CCCCCCCCCCCCCCCCCCC` were “Non-Toxic”, “Active” and 8.8 µM.
The like results for `CCCCCCCCC/C=C\CC/C=C/[C@@H](O)[C@H](CO[C@@H]1O[C@H](CO)[C@@H](O)[C@H](O)[C@H]1O)NC(=O)[C@H](O)CCCCCCCCCCCCCC` were, in that order, “Non-Toxic”, “Active” and 27.1 µM.
Turning to `CCCCCCCCC/C=C\CC/C=C/[C@@H](O)[C@H](CO[C@@H]1O[C@H](CO)[C@@H](O)[C@H](O)[C@H]1O)NC(=O)[C@H](O)CCCCCCCCCCCCCCCCCCCC`, the Activity entry with PC-12 [1] is recorded as “Non-Toxic”. Also, the result in the series on PC-12 [2] was Active. Further, in the series with PC-12 [3], the EC50 worked out at 6.5 µM.
In the case of `CCCCCCCCC/C=C\CC/C=C/[C@@H](O)[C@H](CO[C@@H]1O[C@H](CO)[C@@H](O)[C@H](O)[C@H]1O)NC(=O)[C@H](O)CCCCCCCCCCCCCCCCCC`, in the series with PC-12 [1], the Activity result is given as “Non-Toxic”. The outcome in the series with PC-12 [2] was Active. Further, it took 12 µM to reach a half-maximal effect in the series on PC-12 [3] (EC50).

These data come from ChEMBL document CHEMBL4190188, “Neuroprotective Activity of Cerebrosides from Typhonium giganteum by Regulating Caspase-3 and Bax/Bcl-2 Signaling Pathways in PC12 Cells” (J Nat Prod, 2017).
